Laboratory results: ChEMBL document CHEMBL5712918, “Targeting methyltransferase PRMT5 retards the carcinogenesis and metastasis of HNSCC via epigenetically inhibiting Twist1 transcription” (Neoplasia, 2020)
The source made the active and inactive calls. No cut-off for these calls is given here.

What was measured:
Rattus norvegicus [1] = experiment: Antitumor activity against 4-Nitroquinoline-1-Oxide induced cancer Sprague-Dawley rat carcinogenic model assessed as cancer area of tongue tissue at 30 mg/kg, iv administered on week 12 and measured on week 22 (reference value: 80%); type: functional; conditions: time 10 weeks
HSC-6 [2] = experiment: Antitumor activity against human HSC-6 cells xenografted in BALB/c nude mouse model of orthotopic tumor assessed as as reduction in distant metastasis in liver at 30 mg/kg by H and E analysis; type: functional, organism-based
[3] = Toxicity in BALB/c nude mouse xenografted with human HSC6 cells assessed as effect on body weight at 15 to 30 mg/kg; type: organism-based; conditions: in vivo, dose 15-30 mg/kg
Procedure, shortened: (§1)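 Subcutaneous xenograft in 4-week-old BALB/c nude mice given 6 × 10^7 HSC6 cells into the back. Groups were control, 15 mg/kg and 30 mg/kg. Body weight was monitored and major organs were examined for toxicity.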

HSC-6 [4] = experiment: Antitumor activity against human HSC-6 cells xenografted in BALB/c nude mouse assessed as reduction in number of Twist1 positive cells at 30 mg/kg by IHC staining; type: functional, organism-based
Procedure, shortened: (§2)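 HSC6 subcutaneous xenograft: 6 × 10^7 cells into the back of 4-week-old BALB/c nude mice, dosed at 15 or 30 mg/kg. IHC with Ki67 1:400 or Twist1 1:250. Percent positive cells from 5 random fields per sample. Student's t test; Twist1 groups n = 6/6.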

Rattus norvegicus [5] = experiment: Antitumor activity against 4-Nitroquinoline-1-Oxide induced cancer Sprague-Dawley rat carcinogenic model assessed as dysplasia area of tongue tissue at 30 mg/kg, iv administered on week 12 and measured on week 22 (reference value: 13.3%); type: functional; conditions: time 10 weeks
Rattus norvegicus [6] = experiment: Antitumor activity against 4-Nitroquinoline-1-Oxide induced cancer Sprague-Dawley rat carcinogenic model assessed as reduction in number of Twist1 positive cells at 30 mg/kg, iv administered on week 12 and measured on week 22 by IHC assay; type: functional, organism-based; conditions: time 10.0 weeks
Procedure, shortened: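 4NQO-induced SD rat tongue lesions (0.002% 4NQO in drinking water for 12 weeks; tail-vein 30 mg/kg from week 12; killed at week 22). IHC with Twist1 antibody 1:250. Percentage of positive cells from 5 random fields per sample. Groups n = 11/6, mean ± SD, Student's t test.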

HSC-6 [7] = experiment: Antimigratory activity against human HSC-6 cells assessed as reduction in cell migration after 48 hrs incubated for 48 hrs by transwell assay; type: functional, cell-based
[8] = biological target: Protein arginine N-methyltransferase 5 (Homo sapiens) (UniProt O14744); experiment: Inhibition of PRMT5 in human HSC-6 cells assessed as reduction in H4R3me2 protein expression at 10 uM incubated for 4 days by western blot analysis; type: cell-based; conditions: time 4.0 day
Protein arginine N-methyltransferase 5 (Homo sapiens), sequence (O14744 whole entry): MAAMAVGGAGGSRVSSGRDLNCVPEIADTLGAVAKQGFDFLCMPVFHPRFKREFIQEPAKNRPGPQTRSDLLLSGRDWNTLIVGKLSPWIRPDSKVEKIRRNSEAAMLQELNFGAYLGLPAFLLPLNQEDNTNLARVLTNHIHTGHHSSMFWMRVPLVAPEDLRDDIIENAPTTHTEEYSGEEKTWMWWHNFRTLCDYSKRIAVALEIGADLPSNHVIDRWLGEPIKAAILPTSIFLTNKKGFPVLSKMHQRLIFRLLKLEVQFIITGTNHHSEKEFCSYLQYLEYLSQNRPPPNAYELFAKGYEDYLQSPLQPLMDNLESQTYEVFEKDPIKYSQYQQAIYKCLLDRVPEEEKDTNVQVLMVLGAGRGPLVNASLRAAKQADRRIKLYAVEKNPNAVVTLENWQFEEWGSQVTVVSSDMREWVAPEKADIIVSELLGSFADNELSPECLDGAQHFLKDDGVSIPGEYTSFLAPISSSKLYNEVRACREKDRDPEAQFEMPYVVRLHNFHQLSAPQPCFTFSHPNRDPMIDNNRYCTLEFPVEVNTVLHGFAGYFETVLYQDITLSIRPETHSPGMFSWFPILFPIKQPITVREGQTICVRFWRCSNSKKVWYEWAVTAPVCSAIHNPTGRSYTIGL

HSC-6 [9] = experiment: Antiproliferative activity against human HSC-6 cells assessed as reduction in cell vaibility at 1 to 10 uM by CCK-8 assay; type: functional, cell-based; conditions: dose 1-10 µM
Procedure, shortened: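 Proliferation of HSC6 and SCC25 cells read by CCK-8 conversion. Mean ± SD of three independent experiments, Student's t test.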

HSC-6 [10] = experiment: Anti-invasive activity against human HSC-6 cells assessed as reduction in cell invasion after 48 hrs incubated for 48 hrs by transwell assay; type: functional, cell-based
HSC-6 [11] = experiment: Antitumor activity against human HSC-6 cells xenografted in BALB/c nude mouse assessed as as reduction in lymphnode metastasis at 30 mg/kg by H and E analysis; type: functional, organism-based
[12] = biological target: Protein arginine N-methyltransferase 5 (Homo sapiens) (UniProt O14744); experiment: Inhibition of PRMT5 in human SCC-25 cells assessed as increase in E-cadherin protein expression level at 10 uM incubated for 4 days by western blot analysis; type: cell-based; conditions: time 4.0 day
Procedure, shortened: (§3)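 HSC6 or SCC25 cells treated with 10 μM for 4 days. E-cadherin, N-cadherin and Twist1 proteins detected by immunoblot.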

[13] = biological target: Protein arginine N-methyltransferase 5 (Homo sapiens) (UniProt O14744); experiment: Inhibition of PRMT5 in human HSC-6 cells over expressing Twist1 assessed as decrease in E-cadherin protein level at 10 uM incubated for 4 days by immunoblot analysis; type: cell-based; conditions: time 4.0 day
Procedure, shortened: (§4)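 HSC6 cells stably overexpressing Flag-Twist1, with or without 10 μM for 4 days. Twist1, N-cadherin and E-cadherin proteins detected by immunoblot.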

SCC-25 = experiment: Antimigratory activity against human SCC-25 cells assessed as reduction in cell migration after 48 hrs incubated for 48 hrs by transwell assay; type: functional, cell-based
[14] = Toxicity in BALB/c nude mouse xenografted with human HSC6 cells assessed as effect on kidney morphology at 15 to 30 mg/kg; type: organism-based; conditions: in vivo, dose 15-30 mg/kg; procedure, shortened: as §1
[15] = biological target: Protein arginine N-methyltransferase 5 (Homo sapiens) (UniProt O14744); experiment: Inhibition of PRMT5 in human HSC-6 cells over expressing Twist1 assessed as increase in N-cadherin protein level at 10 uM incubated for 4 days by immunoblot analysis; type: cell-based; conditions: time 4.0 day; procedure, shortened: as §4
[16] = biological target: Protein arginine N-methyltransferase 5 (Homo sapiens) (UniProt O14744); experiment: Inhibition of PRMT5 in human HSC-6 cells assessed as increase in E-cadherin protein expression level at 10 uM incubated for 4 days by western blot analysis; type: cell-based; conditions: time 4.0 day; procedure, shortened: as §3
[17] = biological target: Protein arginine N-methyltransferase 5 (Homo sapiens) (UniProt O14744); experiment: Inhibition of PRMT5 in human SCC-25 cells over expressing Twist1 assessed as decrease in E-cadherin protein level at 10 uM incubated for 4 days by immunoblot analysis; type: cell-based; conditions: time 4.0 day
Procedure, shortened: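 SCC25 cells stably overexpressing Flag-tagged Twist1 were treated with or without 10 μM inhibitor for 4 days, then immunoblotted for Twist1, N-cadherin and E-cadherin.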

[18] = system: Squamous carcinoma cell line; experiment: Antitumor activity against human squamous carcinoma cells in BALB/c nude PDX xenograft mouse assessed as reduction in Ki67-positive cells at 30 mg/kg by IHC analysis; type: functional, organism-based
Procedure, shortened: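 PDX: tongue squamous carcinoma tissue minced into 1∼2 mm3 pieces and passaged in BALB/c nude mice. P2 tissue implanted subcutaneously into 4-week-old mice, randomised at 50 mm3 tumour size to control or 30 mg/kg (n = 6 each). Volume change followed, and Ki-67 IHC quantified. Mean ± SD, Student's t test.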

[19] = Toxicity in BALB/c nude mouse xenografted with human HSC6 cells of orthotopic tumor assessed as effect on body weight at 30 mg/kg; type: organism-based; conditions: in vivo
Procedure, shortened: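 Orthotopic model: 5 × 10^5 HSC6 cells injected submucosally into the tongue of 4-week-old BALB/c nude mice. Control vs 30 mg/kg (n = 12 each). Body weight was followed, and cervical lymph nodes were stained with pan-cytokeratin.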

[20] = biological target: Protein arginine N-methyltransferase 5 (Homo sapiens) (UniProt O14744); experiment: Inhibition of PRMT5 in human HSC-6 cells assessed as increase in E-cadherin protein expression level at 10 uM incubated for 4 days by western blot analysis; conditions: time 4.0 day
[21] = Toxicity in BALB/c nude mouse xenografted with human tongue squamous carcinoma cells assessed as effect on kidney morphology at 30 mg/kg; type: organism-based; conditions: in vivo
HSC-6 [22] = experiment: Antitumor activity against human HSC-6 cells xenografted in BALB/c nude mouse assessed as reduction in Ki67-positive tumor cell at 15 to 30 mg/kg by immunohistochemistry analysis; type: functional, organism-based; conditions: dose 15-30 mg/kg; procedure, shortened: as §2
[23] = biological target: Protein arginine N-methyltransferase 5 (Homo sapiens) (UniProt O14744); experiment: Inhibition of PRMT5 in human SCC-25 cells assessed as reduction in Twist1 protein expression at 10 uM incubated for 4 days by western blot analysis; type: cell-based; conditions: time 4.0 day; procedure, shortened: as §3
[24] = Toxicity in BALB/c nude mouse xenografted with human HSC6 cells assessed as effect on liver morphology at 15 to 30 mg/kg; type: organism-based; conditions: in vivo, dose 15-30 mg/kg; procedure, shortened: as §1
HSC-6 [25] = experiment: Anti-invasive activity against human HSC-6 cells assessed as reduction in cell invasion at 10 uM for 4 days by transwell assay; type: functional, cell-based; conditions: time 4.0 day
Procedure, shortened: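 Transwell migration and invasion with 8-μm pore inserts. HSC6 or SCC25 cells, including lines stably overexpressing Flag-Twist1, treated at 10 μM for 4 days. Mean ± SD of three independent experiments, one-way ANOVA.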

Structure (SMILES): O=C(NC[C@H](O)CN1CCc2ccccc2C1)c1cc(NC2COC2)ncn1
- Activity (Rattus norvegicus [1]): 46.2%
- Activity (HSC-6 [2]): Active
- Activity [3]: Non-Toxic
- Activity (HSC-6 [4]): Active
- Activity (Rattus norvegicus [5]): 15.4%
- Activity (Rattus norvegicus [6]): Active
- Activity (HSC-6 [7]): Active
- inhibition [8]: Active
- Activity (HSC-6 [9]): Active
- Activity (HSC-6 [10]): Active
- Activity (HSC-6 [11]): Active
- inhibition [12]: Active
- inhibition [13]: inactive
- Activity (SCC-25): Active
- Activity [14]: Non-Toxic
- inhibition [15]: inactive
- inhibition [16]: Active
- inhibition [17]: inactive
- Activity [18]: Active
- Activity [19]: Non-Toxic
- inhibition [20]: Active
- Activity [21]: Non-Toxic
- Activity (HSC-6 [22]): Active
- inhibition [23]: Active
- Activity [24]: Non-Toxic
- Activity (HSC-6 [25]): Active
